Test results reported in ChEMBL document CHEMBL3352693, “Notolutesins A-J, dolabrane-type diterpenoids from the Chinese liverwort Notoscyphus lutescens” (J Nat Prod, 2014).
Structures can show the parent of a compound that is named as a salt.

Columns and labels:
Format in all cases: functional, cell-based
[1] = Cytotoxicity against human PC3 cells after 24 hrs by MTT assay; details: PC-3, 24 h
Summary of the method: (§1)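 Cells seeded 24 h before treatment, then exposed continuously to a range of compound concentrations (dissolved in DMSO) for 24 h. MTT (5 mg/mL in PBS) added, 4 h at 37 °C, 5% CO2; absorbance read at 570 nm. IC50 (50% growth inhibition) derived from plotted data, untreated cells as 100%; at least three experiments. Taxol and adriamycin as positive controls.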

[2] = system: DU-145; experiment: Cytotoxicity against human DU145 cells after 24 hrs by MTT assay; details: DU-145, 24 h; summary of the method: as §1
[3] = Cytotoxicity against human NCI-H1688 cells after 24 hrs by MTT assay; details: NCI-H1688, 24 h; summary of the method: as §1
[4] = system: A549; experiment: Cytotoxicity against human A549 cells after 24 hrs by MTT assay; details: A549, 24 h; summary of the method: as §1

Row | SMILES | IC50 [1] [µM] | IC50 [2] [µM] | IC50 [3] [µM] | IC50 [4] [µM]
1 | C=C[C@@]1(C)CC[C@@]2(C)[C@@H](CC[C@]34COC(=O)C3=C[C@@H](O)C[C@@H]42)C1 | 6.2 | > 10 | > 10 | > 10
2 | CC(=O)O[C@H]1C(=O)[C@@]2(C)[C@H]([C@H](OC(=O)c3ccccc3)[C@]3(O)C[C@H](OC(=O)[C@H](O)[C@@H](NC(=O)c4ccccc4)c4ccccc4)C(C)=C1C3(C)C)[C@]1(OC(C)=O)CO[C@@H]1C[C@@H]2O [PACLITAXEL] | 0.94 | 1.79 | 0.85 | 
3 | COc1cccc2c1C(=O)c1c(O)c3c(c(O)c1C2=O)C[C@@](O)(C(=O)CO)C[C@@H]3O[C@H]1C[C@H](N)[C@H](O)[C@H](C)O1 [DOXORUBICIN HYDROCHLORIDE] | 11.7 | 21.4 | 4.22 | 23.7
